OXTR agonist – human OXTR agonists, primary screen, fluorescence, CHO-OTR cells, Fluo-8 calcium; Oxytocin receptor (Homo sapiens), P30559; Fluo-8 calcium fluorescence; normalized: DMSO 0%, oxytocin 100%; activation, % at 3 µM; hit rate 0.32% among 320,000; AID 2435, 2010;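 active means activation above the mean of all tested compounds plus 3 SD, cutoff set per screening run, cut at about 20% in these data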;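 further: peak over basal fluorescence ratio from a 100 s FLIPR kinetic read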
CHO parental Ca – ATP-evoked calcium signal inhibitors, parental CHO, primary screen, counter-screen for OX1R antagonist project, cell-based, fluorescence, Fluo-8 calcium dye. hit rate 0.63% among 330,000. parental CHO-K1, ATP-induced calcium, Fluo-8 fluorescence. AID 463079, 2010. inhibition, % at 5.6 µM;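 active means inhibition above that plate's mean sample inhibition plus 3 SD, cut at about 26% in these data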
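Material – parental CHO cells · Reagent – ATP stimulus · Compound – single nominal dose of 5.6 µM per compound · Detection – Fluo-8 fluorescence · Read-out basis – percent inhibition of calcium signal · Controls – ATP-challenged DMSO wells low, unchallenged DMSO wells high · Repeats – no replicates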
OX1R antag-1 – OX1R (HCRTR1) antagonists, primary screen, fluorescence, CHO/OX1R cells, Fluo-8 calcium, orexin A; Orexin/Hypocretin receptor type 1 (Homo sapiens), O43613; Fluo-8 calcium fluorescence; inhibition, % at 5 µM; hit rate 0.43% among 330,000; AID 434989, 2010;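 active means inhibition above its plate's threshold, mean inhibition of all tested compounds on the plate plus 3 SD, cut at about 37% in these data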
Target sequence (O43613 whole entry, looked up): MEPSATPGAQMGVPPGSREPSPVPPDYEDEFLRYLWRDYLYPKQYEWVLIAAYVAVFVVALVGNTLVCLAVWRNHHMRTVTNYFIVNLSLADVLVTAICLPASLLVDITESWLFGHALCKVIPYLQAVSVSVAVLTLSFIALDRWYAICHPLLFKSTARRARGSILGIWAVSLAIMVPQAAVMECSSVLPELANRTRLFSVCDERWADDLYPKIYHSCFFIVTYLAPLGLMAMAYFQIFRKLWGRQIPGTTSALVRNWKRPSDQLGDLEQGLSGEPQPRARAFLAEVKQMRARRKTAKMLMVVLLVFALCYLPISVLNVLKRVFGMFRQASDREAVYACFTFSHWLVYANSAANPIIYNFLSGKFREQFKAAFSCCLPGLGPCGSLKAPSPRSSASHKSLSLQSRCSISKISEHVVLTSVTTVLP
V1aR counter – agonists of human V1a receptor, primary screen, counter-screen for OXTR agonist project, fluorescence, CHO-V1R cells; Vasopressin V1a receptor (Homo sapiens), P37288; Fluo-8 calcium fluorescence, agonist mode; 0% DMSO, 100% 3 nM vasopressin; activation, % at 3 µM; hit rate 0.25% among 320,000; AID 2797, 2010;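 active means activation above the mean activation of all tested compounds plus 3 SD, per screening run, cut at about 20% in these data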;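 further: signal is peak over basal fluorescence ratio across a 100 second FLIPR read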
OXTR potentiator – human OXTR potentiators, primary screen, fluorescence, CHO-OTR cells, Fluo-8 calcium | hit rate 0.061% among 320,000 | Fluo-8 calcium fluorescence, potentiator mode; 0% = oxytocin EC15, 100% = EC100 | Oxytocin receptor (Homo sapiens), P30559 | activation, % at 3 µM;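 active means activation above that plate's cutoff, the mean activation of tested compounds plus 3 SD, cut at about 6.6% in these data, passing the limit was not always enough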
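System: human OTR in CHO cells / Also added: sub-maximal oxytocin, roughly EC15 / Control set: EC15 oxytocin low, 75 nM oxytocin high / Schedule: 6 min compound pre-incubation at room temperature, 100 s kinetic read / Compound: single-point 3.0 µM / Replication: singlicate / Technique: Fluo-8 calcium dye fluorescence / Read-out basis: % activation of max/min ratio relative to oxytocin controls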
OX1R antag-2 – antagonists of human orexin 1 receptor (OX1R) | OX1R-expressing cells, FRET antagonist read-out | inhibition, % at 6.6 µM | hit rate 1.8% among 330,000 | AID 485270, 2010; in the data active means inhibition mostly above about 38%, no sharp cut-off; inactive means mostly below about 40%
A number is an active result. Compounds with a hit are over-represented: about 2.7% of the library has one in this group of screens.

What do the screens show for `Cc1nc2ccccc2c(=O)n1-c1cc([N+](=O)[O-])cc([N+](=O)[O-])c1`?
OXTR agonist: inactive; CHO parental Ca: inactive; OX1R antag-1: inactive; V1aR counter: inactive; OXTR potentiator: inactive; OX1R antag-2: 74

How did Cc1ncc2n1-c1ccc(Cl)cc1C(c1ccccc1F)=NC2 do in these assays?
OXTR agonist: inactive; CHO parental Ca: inactive; OX1R antag-1: inactive; V1aR counter: inactive; OXTR potentiator: inactive; OX1R antag-2: inactive

What do the screens show for `O=C(N/N=C\C1C(=O)NC(=S)N(c2ccccc2)C1=O)c1ccc(O)cc1` (stereo not drawn)?
OXTR agonist: inactive; CHO parental Ca: inactive; OX1R antag-1: inactive; V1aR counter: inactive; OXTR potentiator: inactive; OX1R antag-2: 46.2

Results for CCCCn1c(=O)c(C(=O)Nc2ccccc2S(N)(=O)=O)c(O)c2ccccc21 ?
OXTR agonist: inactive; CHO parental Ca: inactive; OX1R antag-1: inactive; V1aR counter: inactive; OXTR potentiator: inactive; OX1R antag-2: 35.3

What do the screens show for `Cc1ccc(Cn2nc(C(=O)Nc3ccc(Br)cc3)cc2C)cc1`?
OXTR agonist: inactive; CHO parental Ca: 50.0; OX1R antag-1: inactive; V1aR counter: inactive; OXTR potentiator: inactive; OX1R antag-2: inactive

How did CCCCCn1c(=O)c(C(=O)Nc2ccccc2C)c(O)c2ccccc21 do in these assays?
OXTR agonist: inactive; CHO parental Ca: inactive; OX1R antag-1: inactive; V1aR counter: inactive; OXTR potentiator: inactive; OX1R antag-2: inactive

How did C/C=C(\C)C(=O)OC1C(C)=C2C(C1OC(=O)CCCCC)C(C)(OC(C)=O)CC(OC(=O)CCC)C1(O)C2OC(=O)C1(C)O (stereo not drawn) do in these assays?
OXTR agonist: 62; CHO parental Ca: 101; OX1R antag-1: 101; V1aR counter: 65; OXTR potentiator: inactive; OX1R antag-2: inactive

What do the screens show for `C=CCN1CC[C@]23c4c5ccc(O)c4OC2C(O)C=CC3[C@H]1C5` (stereo partly drawn)?
OXTR agonist: inactive; CHO parental Ca: inactive; OX1R antag-1: inactive; V1aR counter: inactive; OXTR potentiator: inactive; OX1R antag-2: inactive

Results for C/C(=N\N1CCCCCC1)c1c(O)n(C)c(=O)n(C)c1=O ?
OXTR agonist: inactive; CHO parental Ca: inactive; OX1R antag-1: inactive; V1aR counter: inactive; OXTR potentiator: inactive; OX1R antag-2: inactive

Results for Cc1ccc(-c2cc(-c3ccc(C)cc3)[n+](-c3ccccc3)c(-c3ccc(C)cc3)c2)cc1 ?
OXTR agonist: inactive; CHO parental Ca: 71; OX1R antag-1: 91; V1aR counter: inactive; OXTR potentiator: inactive; OX1R antag-2: inactive

Results for COC(=O)C1=C(c2ccc(OC(F)(F)F)cc2)C[C@@H]2CC[C@H]1N2C(=O)N1CCCCC1 ?
OXTR agonist: inactive; CHO parental Ca: inactive; OX1R antag-1: inactive; V1aR counter: inactive; OXTR potentiator: inactive; OX1R antag-2: inactive

What do the screens show for `CC(C)(C)c1cc(C=C(C#N)C#N)cc(C(C)(C)C)c1O`?
OXTR agonist: inactive; CHO parental Ca: inactive; OX1R antag-1: inactive; V1aR counter: inactive; OXTR potentiator: inactive; OX1R antag-2: 44

Results for O=C(Nc1ccc(Cl)cc1)OC1CN2CCC1CC2 (stereo not drawn) ?
OXTR agonist: inactive; CHO parental Ca: inactive; OX1R antag-1: inactive; V1aR counter: inactive; OXTR potentiator: inactive; OX1R antag-2: inactive

Results for CCCCCn1c(=O)c(C(=O)Nc2ccccc2S(N)(=O)=O)c(O)c2ccccc21 ?
OXTR agonist: inactive; CHO parental Ca: inactive; OX1R antag-1: inactive; V1aR counter: inactive; OXTR potentiator: inactive; OX1R antag-2: inactive

What do the screens show for `N#CC(Br)Br`?
OXTR agonist: inactive; CHO parental Ca: inactive; OX1R antag-1: inactive; V1aR counter: inactive; OXTR potentiator: inactive; OX1R antag-2: inactive

What do the screens show for `Cc1nc2cc(C(F)(F)F)ccc2n1C1CCN(Cc2nnnn2Cc2cccs2)CC1`?
OXTR agonist: 32.5; CHO parental Ca: 61.3; OX1R antag-1: 43.4; V1aR counter: 36.6; OXTR potentiator: inactive; OX1R antag-2: inactive

How did NC(=O)CSc1nnc([C@@H](N)Cc2c[nH]c3ccccc23)o1 do in these assays?
OXTR agonist: inactive; CHO parental Ca: inactive; OX1R antag-1: inactive; V1aR counter: inactive; OXTR potentiator: inactive; OX1R antag-2: inactive

How did Cc1nn(Cc2ccccc2)c(Cl)c1C(=O)Nc1ccc(OC(F)(F)F)cc1 do in these assays?
OXTR agonist: inactive; CHO parental Ca: inactive; OX1R antag-1: inactive; V1aR counter: inactive; OXTR potentiator: inactive; OX1R antag-2: inactive

What do the screens show for `CCC(C)(C)n1nnnc1C(c1cccs1)N1CC=C(c2ccc(F)cc2)CC1` (stereo not drawn)?
OXTR agonist: inactive; CHO parental Ca: 45.7; OX1R antag-1: inactive; V1aR counter: inactive; OXTR potentiator: inactive; OX1R antag-2: inactive

Results for Cn1cc(C=C2C(=O)NC(=O)NC2=O)c2ccccc21 ?
OXTR agonist: inactive; CHO parental Ca: inactive; OX1R antag-1: inactive; V1aR counter: inactive; OXTR potentiator: inactive; OX1R antag-2: inactive

What do the screens show for `CCCCn1c(=O)c(C(=O)Nc2ncccc2C)c(O)c2ccccc21`?
OXTR agonist: 35.5; CHO parental Ca: inactive; OX1R antag-1: inactive; V1aR counter: 38.7; OXTR potentiator: inactive; OX1R antag-2: inactive

How did CCNC(=S)N1CCn2cccc2C1c1cccnc1 (stereo not drawn) do in these assays?
OXTR agonist: inactive; CHO parental Ca: inactive; OX1R antag-1: inactive; V1aR counter: inactive; OXTR potentiator: inactive; OX1R antag-2: inactive

What do the screens show for `CC(C)[N+]12CCC(CC1)C(C(O)(c1ccccc1)c1ccccc1)C2` (stereo not drawn)?
OXTR agonist: inactive; CHO parental Ca: inactive; OX1R antag-1: inactive; V1aR counter: inactive; OXTR potentiator: inactive; OX1R antag-2: inactive

How did O=C1NC(=O)C(=Cc2csc3ccccc23)C(=O)N1 do in these assays?
OXTR agonist: 24; CHO parental Ca: inactive; OX1R antag-1: inactive; V1aR counter: inactive; OXTR potentiator: inactive; OX1R antag-2: inactive

What do the screens show for `O=P(Nc1ccccc1)(Oc1ccccc1)Oc1ccccc1`?
OXTR agonist: inactive; CHO parental Ca: inactive; OX1R antag-1: inactive; V1aR counter: inactive; OXTR potentiator: inactive; OX1R antag-2: inactive

Results for CC(C)OP(=O)(Oc1ccc(C(O)C(Cl)(Cl)Cl)cc1)OC(C)C (stereo not drawn) ?
OXTR agonist: inactive; CHO parental Ca: inactive; OX1R antag-1: inactive; V1aR counter: inactive; OXTR potentiator: inactive; OX1R antag-2: 59.5

Source: PubChem
